Values joined by “and” are separate entries in the source; they are usually repeats but may differ in a detail not shown here. Identical values can stand only once.
Columns and labels:
[1] = test system: mitochondrial permeability transition pore (PTP); assay: Ca2+-induced mitochondrial swelling assay; format: biochemical; conditions: read-out: mitochondrial swelling EC50; isolated mouse liver mitochondria; 50 μM Ca2+
Method in brief: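 Mitochondria isolated from mouse liver take up 50 μM Ca2+ to trigger pore-dependent swelling. Swelling is followed across a range of test compound concentrations. Data are the average ± SEM of ≥ 4 experiments.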

IMM potential = assay: Rhodamine 123 uptake counterscreen; format: biochemical; conditions: read-out: Rh123 uptake EC50, isolated mouse liver mitochondria
Method in brief: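 Isolated mouse liver mitochondria took up rhodamine 123 as a read-out of inner-membrane potential. The test compound was applied in a concentration series, and interference with Rh123 uptake was recorded. Values are the average ± SEM of ≥4 experiments.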

[2] = test system: mitochondrial permeability transition pore (PTP); assay: Ca2+ retention capacity; format: biochemical; conditions: isolated mouse liver mitochondria
Method in brief: (§1)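 Isolated mouse liver mitochondria from wild-type or CyPD-knockout mice were used. Ca2+ retention capacity was taken as the amount of Ca2+ needed to open the pore. Mitochondria were treated across a concentration range of test compound or solvent, and results were expressed as the compound-to-solvent CRC ratio. Values are the average ± SEM of ≥4 experiments.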

[3] = test system: mitochondrial permeability transition pore (PTP); assay: CRC assay in CyPD-null mouse liver mitochondria; format: biochemical
Method in brief: as §1

[4] = test system: mitochondrial permeability transition pore (PTP); assay: CRC of permeabilized HeLa cells; format: cell-based, human
Method in brief: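 Ca2+ retention capacity was measured in permeabilized HeLa cells, 0.8 million cells per condition. The test compound was applied across a concentration range. Results are expressed as the compound-to-solvent CRC ratio, average ± SEM of ≥4 experiments.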

[5] = aqueous solubility in 1xPBS; format: physicochemical
[6] = chemical stability with 5x DTT; format: physicochemical
aqueous stability = format: physicochemical
[7] = plasma protein binding, human; format: in vitro ADME
[8] = plasma protein binding, mouse; format: in vitro ADME
plasma stability, human = format: in vitro ADME
plasma stability, mouse = format: in vitro ADME
PAMPA permeability = format: in vitro ADME; conditions: Pe
BBB PAMPA permeability = format: in vitro ADME; conditions: pH 7.4
[9] = hepatic microsome stability, human; format: in vitro ADME; conditions: liver microsomes, hepatic microsome stability (% remaining after 1 h)
[10] = hepatic microsome stability, mouse; format: in vitro ADME; conditions: liver microsomes, hepatic microsome stability (% remaining after 1 h)
[11] = toxicity towards Fa2N-4 immortalized human hepatocytes; format: cell-based; conditions: human, Fa2N-4 immortalized hepatocytes
[12] = test system: Fa2N-4 immortalized human hepatocytes; assay: as above; format: cell-based
[13] = test system: isolated mouse liver mitochondria; assay: mitochondrial respiration in isolated mouse liver mitochondria; format: biochemical
Method in brief: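 Isolated mouse liver mitochondria were treated with the test compound or solvent, and respiration was measured. Results are expressed as respiratory control ratio, reflecting the capacity to generate ATP. Values are the average ± SEM of ≥4 experiments.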

HeLa cells [14] = assay: oxygen-consumption rate of intact HeLa cells; format: cell-based, human; conditions: ≤ 10 μM
HeLa cells [15] = assay: HeLa cell proliferation after 24-hour treatment; format: cell-based, human; conditions: ≤ 10 μM
Method in brief: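 HeLa cells were treated with the test compound at the indicated concentrations for 24 hours, and proliferation was then assessed. Values are the average ± SEM of ≥4 experiments.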

O=C(Nc1ccc(CN2CCCCC2)cc1)c1cc(Cl)cc(OCc2ccccc2)c1 [Compound 4, 3-(benzyloxy)-5-chloro-N-(4-(piperidin-1-ylmethyl)phenyl)benzamide]
EC50 [1]: 0.28 ± 0.024 µM
EC50 (IMM potential): 24.5 ± 1.12 µM
CRC/CRC0 at 12.5 μM ([2]; 12.5 μM, compound-to-solvent CRC ratio): 19.5 ± 1.7
maximum CRC ratio relative to CsA-treated mitochondria [2]: about 4 times
increase in CRC in CyPD-null mouse liver mitochondria [3]: 7 fold
effect on CRC of permeabilized HeLa cells [4]: concentration-dependent increase
solubility ([5]; pH 5, aqueous buffer): 22.8 µg/mL and 52.5 µM
solubility ([5]; pH 6.2, aqueous buffer): 22.6 µg/mL and 52.1 µM
solubility ([5]; pH 7.4, aqueous buffer): 0.64 µg/mL and 1.5 µM
chemical stability with 5× DTT, % parent remaining after 8 h [6]: 91%
aqueous stability (1:1 PBS/acetonitrile), % parent remaining after 48 h (aqueous stability): 93.4%
fraction unbound at 1 μM [7]: 0.008
fraction unbound at 10 μM [7]: 0.008
fraction unbound at 1 μM [8]: 0.007
fraction unbound at 10 μM [8]: 0.017
remaining at 3 h (plasma stability, human): 39%
remaining at 3 h (plasma stability, mouse): 35%
Papp (PAMPA permeability; Donor pH 5.0, Acceptor pH 7.4): 1300 ×10⁻⁶ cm/s
Papp (PAMPA permeability; Donor pH 6.2, Acceptor pH 7.4): 1340 ×10⁻⁶ cm/s
Papp (BBB PAMPA permeability): 113 ×10⁻⁶ cm/s
remaining at 1 h ([9]; +NADPH): 61%
remaining at 1 h ([9]; -NADPH): 67%
remaining at 1 h ([10]; +NADPH): 30%
remaining at 1 h ([10]; -NADPH): 74%
CC50 [11]: 32 µM
selectivity, Fa2N-4 LC50 compared to mitochondrial swelling EC50 [12]: 114 fold
effect on ATP synthesis ([13]; 5 μM): no effect
respiratory control ratios, FCCP-stimulated and oligomycin-sensitive respiration ([13]; ≤ 10 μM, isolated mouse liver mitochondria): No significant differences
FCCP-stimulated and oligomycin-sensitive respiration (OCR) (HeLa cells [14]): No significant differences
effect on HeLa cell proliferation (HeLa cells [15]): no effect

Reference: paper PMC4948641 (ChemMedChem, 2015)
